# Measurements from different studies.
# Protocols differ between the studies behind these lines.
# Target: Phosphorylase b kinase gamma catalytic chain, skeletal muscle/heart isoform (PHKG1, Homo sapiens, UniProt Q16816)
SMILES,effect on,action,technique,tested at,endpoint,result
CC(=O)Nc1c(C(C)=O)c(=O)n(C)c2nc(-c3ccc(Cl)cc3Cl)c(-c3ccc(Cl)cc3)cc12,cell-free assay,,competition with immobilised ligand,1 µM,remaining binding,100%
CCCCNc1ncc2c(-c3ccc(F)cc3)nn(C[C@H]3CC[C@H](N)CC3)c2n1,target engagement in cells,inhibitor,chemoproteomics,20 mM,inhibition,26.4%
C[C@@H]1CN(c2cc(-c3nn(C)c4ccc(OC5(C)CC5)cc34)ncn2)C[C@H](C)O1,cell-free assay,,competition with immobilised ligand,1 µM,remaining binding,90%
COc1cc2ncnc(Nc3ccc(Oc4ccccc4)cc3C)c2cc1OC,enzyme activity,inhibitor,,1 µM,inhibition,-1%
CCCOc1ccc([C@H]2[C@H](C(=O)O)[C@@H](c3ccc4c(c3)OCO4)CN2CC(=O)Nc2c(CC)cccc2CC)cc1,cell-free assay,,competition with immobilised ligand,1 µM,remaining binding,99%
Nc1ncnc2occ(-c3ccc(NC(=O)Nc4cc(C(F)(F)F)ccc4F)cc3)c12,cell-free assay,inhibitor,,20 µM,remaining signal,92%
FC(F)c1nc2ccccc2n1-c1nc(N2CCOCC2)nc(N2CCOCC2)n1,enzyme activity,inhibitor,,10 µM,remaining activity,94%
N[C@@H]1CCN(c2nccc(-c3cnn4ncccc34)n2)C1,binding,,,1 µM,remaining binding,100%
CC(C)(C)c1nc(-c2cccc(NS(=O)(=O)c3c(F)cccc3F)c2F)c(-c2ccnc(N)n2)s1,enzyme activity,inhibitor,radiometric,1 µM,remaining activity,97%
Cc1ccc(C(=O)Nc2ccc(CN3CCN(C)CC3)c(C(F)(F)F)c2)cc1C#Cc1cnc2cccnn12,enzyme activity,inhibitor,,23.5 nM,remaining activity,100%
CS(=O)(=O)N1CCCC(NC(=O)[C@H](CCC2CCCCC2)NC(=O)c2ccc(CNc3ncnc4c3nnn4-c3ccccc3)cc2)C1 (some centres unmarked),cell-free assay,,competition with immobilised ligand,0.1 µM,remaining binding,87%
CC(C)(O)[C@H]1CC[C@H](Nc2ccc3ncc(-c4cccc(C(F)(F)F)c4)n3n2)CC1,enzyme activity,inhibitor,,1 µM,remaining activity,84.1%
O=C(Nc1cnn(-c2csc(C(=O)NC3COC3)c2)c1)Nc1ccccc1Cl,enzyme activity,inhibitor,,5 µM,remaining activity,102%
COc1cc(Cl)c(C(=O)N[C@@H](CN[C@H]2CC[C@@H](N)CC2)Cc2ccc(C#N)cc2)cc1-c1ccc(CN[C@H](C)c2ccc(C)cc2)o1,enzyme activity,inhibitor,,1 µM,remaining activity,68%
CCCS(=O)(=O)Nc1ccc(F)c(C(=O)c2c[nH]c3ncc(-c4ccc(Cl)cc4)cc23)c1F,enzyme activity,inhibitor,,1 µM,inhibition,< 20%
CC(C)(C)C(=O)c1sc(NC2CCCCC2)nc1N,enzyme activity,inhibitor,,10 µM,remaining activity,112%
CNC(=O)c1ccc(Nc2ncc(C(F)(F)F)c(NCc3nccnc3N(C)S(C)(=O)=O)n2)cc1,cell-free assay,,competition with immobilised ligand,0.1 µM,remaining binding,100%
Nc1nc(NC2CCCCC2)sc1C(=O)c1ccccc1,enzyme activity,inhibitor,,10 µM,remaining activity,105%
CNCc1ccccc1-c1csc([C@H](C)Nc2nc(C)nc3cc(OC)c(OC)cc23)c1,cell-free assay,,competition with immobilised ligand,1 µM,remaining binding,87%
O=C1NC(=O)c2cc(Nc3ccc(F)cc3)c(Nc3ccc(F)cc3)cc21,cell-free assay,,,0.5 µM,remaining signal,94.8%
